Data as given in article PMC3359018 (Chemical science (Royal Society of Chemistry : 2010), 2011).
pKd: −log10 of the molar value.

How the values were obtained:
[1] = target: T1, extracellular domain of DC-SIGN (immobilized tetrameric DC-SIGN) (Homo sapiens, UniProt Q9NNX6); format: binding; details: read-out: Kd of probe to immobilized tetrameric DC-SIGN
T1 sequence (Q9NNX6 59-404 limits assumed): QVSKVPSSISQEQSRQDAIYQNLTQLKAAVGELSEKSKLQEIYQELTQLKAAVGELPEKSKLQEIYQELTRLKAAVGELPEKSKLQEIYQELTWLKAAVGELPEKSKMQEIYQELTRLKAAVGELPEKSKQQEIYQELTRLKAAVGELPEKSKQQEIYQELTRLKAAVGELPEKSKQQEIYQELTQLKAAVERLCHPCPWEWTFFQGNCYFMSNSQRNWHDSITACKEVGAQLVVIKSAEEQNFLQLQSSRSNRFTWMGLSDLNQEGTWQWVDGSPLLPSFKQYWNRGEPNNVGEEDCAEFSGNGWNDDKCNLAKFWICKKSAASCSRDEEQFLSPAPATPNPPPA

[2] = target: T2, DC-SIGN producing Raji cells (Homo sapiens, UniProt Q9NNX6); test: Flow cytometry assay of binding and uptake of fluorescent mannosylated probe; format: cell-based; details: competitor at 100 mM; Man-Fl-BSA probe
T2 sequence (Q9NNX6 1-404): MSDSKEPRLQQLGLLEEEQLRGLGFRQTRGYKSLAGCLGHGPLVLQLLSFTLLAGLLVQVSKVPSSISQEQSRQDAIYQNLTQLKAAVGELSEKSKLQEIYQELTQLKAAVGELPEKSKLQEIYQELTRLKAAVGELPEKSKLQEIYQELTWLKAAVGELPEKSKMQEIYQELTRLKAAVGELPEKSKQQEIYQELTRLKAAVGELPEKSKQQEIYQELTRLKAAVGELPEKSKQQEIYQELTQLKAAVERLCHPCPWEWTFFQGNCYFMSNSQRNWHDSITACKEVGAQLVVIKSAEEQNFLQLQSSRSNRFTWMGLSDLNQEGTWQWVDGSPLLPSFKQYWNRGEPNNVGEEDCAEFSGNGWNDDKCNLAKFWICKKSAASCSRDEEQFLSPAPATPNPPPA
Summary of the method: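 Raji (Burkitt's lymphoma) cells stably transfected with a DC-SIGN expression vector. Surface DC-SIGN was checked with AZND1-PE antibody by microscopy and with DCN46-FITC by flow cytometry. Cells were exposed to fluorescent Man-Fl-BSA with or without test compound; ManNAc (100 mM) served as carbohydrate competitor. Percent inhibition was taken from the geometric mean fluorescence, normalized to cells without inhibitor.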

Compound	pKd [1]	probe uptake by DC-SIGN-positive cells [2]
Man-Fl-BSA: fluorescent mannosylated glycoconjugate probe (fluorescein, mannose, BSA)	2.70	
CC(=O)N[C@@H]1C(O)O[C@H](CO)[C@@H](O)[C@@H]1O (some centres unmarked) [ManNAc, N-acetylmannosamine]		significant decrease
